Measured values from ChEMBL document CHEMBL1129487, “In vivo biodistribution, pharmacokinetic parameters, and brain uptake of 5-halo-y-methoxy(or ethoxy)-5,6-dihydro-3'-azido-3'-deoxythymidine diastereomers as potential prodrugs of 3'-azido-3'-deoxythymidine” (J Med Chem, 1996).

What was measured:
[1] = species on record: Mus musculus; experiment: Thymidine Influx Inhibition constant for the compound in fresh Murine Erythrocytes; type: functional
Outline: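 Erythrocytes from B6D2F1 mice, 10% hematocrit in HEPES-buffered saline, were given [methyl-3H]-thymidine (0.1–1.0 mM, four levels) with or without test compound (0.1–2.5 mM, four levels). Zero-trans influx ran 3 s and was stopped with 10 µM NBMPR (final). Cells were perchloric acid extracted and counted, with the zero-time blank subtracted. Ki came from a Dixon plot (1/v vs i), in duplicate.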

[2] = Partition coefficient for 1-octanol/water was evaluated; type: physicochemical
[3] = Concentration in mouse blood 60 min post injection at a dose 240 mocromol/kg; type: ADME, organism-based; conditions: whole blood
Outline: (§1)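 Balb/c mice given 240 µmol/kg iv of the test diastereomer (10% DMSO/water vehicle, tail vein). Blood was drawn by cardiac puncture into heparinized syringe at 15, 20, 60 and 90 min. FIAU was added as internal standard, and the sample was extracted by Sep-Pak. AZT and parent were measured by C18 HPLC (water:methanol 7:3, UV 265 nm). Values are the average of two experiments.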

[4] = Concentration in mouse blood 90 min post injection at a dose 240 mocromol/kg; type: ADME; conditions: whole blood; outline: as §1
[5] = Concentration in mouse blood 15 min post injection at a dose 240 mocromol/kg; type: ADME, organism-based; conditions: whole blood; outline: as §1
[6] = Concentration in mouse blood 20 min post injection at a dose 240 mocromol/kg; type: ADME, organism-based; conditions: whole blood; outline: as §1
[7] = Half-life for the compound after intravenous administration into BALB/c Mice in plasma samples.; type: ADME, organism-based; conditions: mouse
Outline: (§2)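 Tail-vein injection in Balb/c mice at 144 µmol/kg, dissolved in 10% DMSO/water. Three mice per time point were killed by CO2, and blood was taken by cardiac puncture. With FIAU as internal standard, supernatant was Sep-Pak extracted. AZT was quantified by C18 HPLC (water:methanol 7:3, 265 nm; detection limit about 0.5 µg/mL). AUC covers 0 to last sample; t1/2 is from a one-compartment model.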

[8] = tested on: Mus musculus; experiment: Pharmacokinetic parameter AUC for the compound after intravenous administration into BALB/c Mice in plasma samples.; type: ADME, organism-based; parameters: concentration or dose not given beside the values; conditions: in vivo; outline: as §2
[9] = species on record: Mus musculus; experiment: Percentage of total protein recovered in P1 subregion in mouse brain that contains nuclei and cell debris, after Jugular Vein Injection; type: ADME, organism-based; conditions: in vivo, iv
Outline: (§3)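 Brains were pooled from five mice, with cerebella removed, in 0.32 M sucrose. Homogenate was centrifuged at 0-4 °C: P1 at 1000g 10 min, P2 at 10000g 30 min, P3 at 100000g 1 h, S3 supernatant. Protein was by Lowry. Pellets were Protosol-solubilized at 55 °C, then counted by combustion/scintillation.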

[10] = species on record: Mus musculus; experiment: Percentage of total protein recovered in S3 which is the soluble fraction in mouse brain after Jugular Vein Injection; conditions: in vivo, iv
[11] = species on record: Mus musculus; experiment: Percentage of radioactivity in S3 which is the soluble fraction in mouse brain after Jugular Vein Injection; type: ADME, organism-based; conditions: in vivo, iv; outline: as §3
[12] = species on record: Mus musculus; experiment: Distribution of analyte (pmol/mg) in mouse brain regions after Jugular Vein Injection into rest of the brain; type: ADME, organism-based; conditions: in vivo, iv
[13] = species on record: Mus musculus; experiment: Quantity of anylate in P2 subregion in mouse brain that contains myelin fragments, synaptosomes (pinched-nerve endings), and mitochondria after Jugular Vein Injection; type: functional, organism-based; outline: as §3
[14] = species on record: Mus musculus; experiment: Percentage of radioactivity in P2 subregion in mouse brain that contains myelin fragments, synaptosomes (pinched-nerve endings), and mitochondria after Jugular Vein Injection; type: ADME, organism-based; conditions: in vivo, iv; outline: as §3
[15] = species on record: Mus musculus; experiment: Quantity of anylate in S3 which is the soluble fraction in mouse brain after Jugular Vein Injection; type: functional; outline: as §3
[16] = species on record: Mus musculus; experiment: Distribution of analyte (pmol/mg) in mouse brain regions after Jugular Vein Injection into striatum; type: ADME, organism-based; conditions: in vivo, iv
[17] = species on record: Mus musculus; experiment: Distribution of analyte (pmol/mg) in mouse brain regions after Jugular Vein Injection into pons and medulla; type: ADME, organism-based; conditions: in vivo, iv
[18] = species on record: Mus musculus; experiment: Percentage of radioactivity in P1 subregion in mouse brain that contains nuclei and cell debris, after Jugular Vein Injection; type: ADME, organism-based; conditions: in vivo, iv; outline: as §3
[19] = species on record: Mus musculus; experiment: Percentage of total protein recovered in P3 subregion in mouse brain that contains microsomal fraction after Jugular Vein Injection; type: ADME, organism-based; conditions: iv; outline: as §3
[20] = species on record: Mus musculus; experiment: Percentage of radioactivity in P3 subregion in mouse brain that contains microsomal fraction after Jugular Vein Injection; type: ADME, organism-based; conditions: in vivo, iv; outline: as §3
[21] = species on record: Mus musculus; experiment: Distribution of analyte (pmol/mg) in mouse brain regions after Jugular Vein Injection into cortex; type: ADME, organism-based; conditions: in vivo, iv
[22] = species on record: Mus musculus; experiment: Quantity of anylate in P3 subregion in mouse brain that contains microsomal fraction after Jugular Vein Injection; type: functional, organism-based; outline: as §3
[23] = species on record: Mus musculus; experiment: Distribution of analyte (pmol/mg) in mouse brain regions after Jugular Vein Injection into hippocampus; type: ADME, organism-based; conditions: in vivo, iv
[24] = species on record: Mus musculus; experiment: Distribution of analyte (pmol/mg) in mouse brain regions after Jugular Vein Injection into hypothalamus; type: ADME, organism-based; conditions: in vivo, iv
[25] = species on record: Mus musculus; experiment: Quantity of anylate in P1 subregion in mouse brain that contains nuclei and cell debris, after Jugular Vein Injection; type: functional; outline: as §3
[26] = species on record: Mus musculus; experiment: Distribution of analyte (pmol/mg) in mouse brain regions after Jugular Vein Injection into cerebellum; type: ADME, organism-based; conditions: in vivo, iv
[27] = species on record: Mus musculus; experiment: Percentage of total protein recovered in P2 subregion in mouse brain that contains myelin fragments, synaptosomes (pinched-nerve endings), and mitochondria after Jugular Vein Injection; type: ADME, organism-based; conditions: in vivo, iv; outline: as §3

For `CO[C@H]1N(C2CC(N=[N+]=[N-])C(CO)O2)C(=O)NC(=O)[C@]1(C)Cl` (stereo not given in full), the Ki [1] was 360 µM, the Partition coefficient [2] was 7.6 and the concentration at 1 h [3] was 16300 ng/mL. For the same compound, the concentration at […] [4] was 1100 ng/mL, the concentration at 0.25 h [5] was 28800 ng/mL and the concentration at 20 min [6] was 12500 ng/mL.

`O=c1ccn([C@H]2C[C@H](O)[C@@H](CO)O2)c(=O)[nH]1` [DEOXYURIDINE] showed a Ki [1] of 125 µM.

In the case of `Cc1cn([C@H]2C[C@H](N=[N+]=[N-])[C@@H](CO)O2)c(=O)[nH]c1=O` [ZIDOVUDINE], the Ki [1] is reported as 1330 µM, the Partition coefficient [2] is reported as 1.3 and the concentration at […] [4] is reported as < 1000 ng/mL. It also gave a concentration at 0.25 h [5] of 2500 ng/mL, a half-life [7] of 23.5 min and a concentration at 20 min [6] of 2500 ng/mL. For the same compound, the AUC [8] was 11800 ng·h/mL.

For `CO[C@H]1N(C2CC(N=[N+]=[N-])C(CO)O2)C(=O)NC(=O)[C@]1(C)Br` (stereo not given in full), the Distribution [9] was 13.3%, the Distribution [10] was 24.9% and the Ki [1] was 450 µM. The Distribution [11] was 88.4%, the Distribution [12] was 0.71 pmol/mg and the Partition coefficient [2] was 13.2. It also gave a Quantity [13] of 0.65 pmol/mg, a Distribution [14] of 5.6% and a Quantity [15] of 21.8 pmol/mg. It also gave a Distribution [16] of 0.88 pmol/mg, a Distribution [17] of 0.66 pmol/mg and a Distribution [18] of 4.6%. The Distribution [19] was 8.7%, the Distribution [20] was 1.4% and the half-life [7] was 41.8 min. It also gave an AUC [8] of 6740 ng·h/mL, a Distribution [21] of 0.71 pmol/mg and a Quantity [22] of 0.98 pmol/mg. For the same compound, the Distribution [23] was 0.71 pmol/mg, the Distribution [24] was 1.32 pmol/mg and the Quantity [25] was 2.08 pmol/mg. For the same compound, the Distribution [26] was 0.72 pmol/mg and the Distribution [27] was 53.1%.

For `CCO[C@H]1N(C2CC(N=[N+]=[N-])C(CO)O2)C(=O)NC(=O)[C@]1(C)Br` (stereo not given in full), the Distribution [9] was 11.9%, the Distribution [10] was 27.5% and the Distribution [11] was 84.7%. It also gave a Distribution [12] of 0.83 pmol/mg, a Quantity [13] of 1.62 pmol/mg and a Distribution [14] of 7.7%. It also gave a Quantity [15] of 27.8 pmol/mg, a Distribution [16] of 0.85 pmol/mg and a Distribution [17] of 0.62 pmol/mg. For the same compound, the Distribution [18] was 5.2%, the Distribution [19] was 17.6% and the Distribution [20] was 2.4%. It also gave a Distribution [21] of 0.66 pmol/mg, a Quantity [22] of 1.21 pmol/mg and a Distribution [23] of 1.1 pmol/mg. It also gave a Distribution [24] of 1.1 pmol/mg, a Quantity [25] of 3.96 pmol/mg and a Distribution [26] of 0.66 pmol/mg. It also gave a Distribution [27] of 43%.

`CO[C@@H]1N(C2CC(N=[N+]=[N-])C(CO)O2)C(=O)NC(=O)[C@@]1(C)Br` (stereo not given in full) gave a Ki [1] of 500 µM, a Partition coefficient [2] of 16.7 and a half-life [7] of 31.1 min. It also gave an AUC [8] of 13500 ng·h/mL.

In the case of `CO[C@H]1N(C2CC(N=[N+]=[N-])C(CO)O2)C(=O)NC(=O)[C@@]1(C)Cl` (stereo not given in full), the Ki [1] is reported as > 1500 µM and the Partition coefficient [2] is reported as 3.3.

Work on `CO[C@H]1N(C2CC(N=[N+]=[N-])C(CO)O2)C(=O)NC(=O)[C@]1(C)I` (stereo not given in full) yielded a Ki [1] of 350 µM, a Partition coefficient [2] of 10.6 and a half-life [7] of 33.6 min. For the same compound, the AUC [8] was 12500 ng·h/mL.

With `CO[C@@H]1N(C2CC(N=[N+]=[N-])C(CO)O2)C(=O)NC(=O)[C@@]1(C)I` (stereo not given in full) the Ki [1] was 200 µM, the Partition coefficient [2] was 18.8 and the half-life [7] was 149 min. The AUC [8] was 9820 ng·h/mL.
